In ChEMBL document CHEMBL1129639, “Synthesis and cardiotonic activity of novel pyrimidine derivatives: crystallographic and quantum chemical studies” (J Med Chem, 1996):

What was measured:
[1] = organism: Cavia porcellus; assay: Inotropic effect in electrically driven left atrium from reserpine-treated guinea pigs at concentration of 10E-3 M; assay type: functional, Cardiac atrium
How it was run: (§1)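 Electrically driven left atrium from reserpine-treated guinea pigs (tyramine-unresponsive), 29 °C, pH 7.5, resting tension […], 90 min equilibration. Compound dissolved in DMSO and added cumulatively, 5 min per step. Where used, adenosine deaminase was preincubated 20 min, and basal force was taken after ADA addition. Developed tension given as % change over control. Mean ± SEM of six assays.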

[2] = organism: Cavia porcellus; assay: Inotropic Response in Electrically Driven Left Atrium from Reserpine-Treated Guinea Pigs in the absence of adenosine deaminase (ADA) at 10E-5 M; assay type: functional; how it was run: as §1
[3] = organism: Cavia porcellus; assay: Inotropic Response in Electrically Driven Left Atrium from Reserpine-Treated Guinea Pigs in the presence of 2 U/mL of adenosine deaminase (ADA) at 3 x 10E-6 M; assay type: functional; how it was run: as §1
[4] = organism: Cavia porcellus; assay: Effect on the contractile force of spontaneously beating atria from Reserpine-treated guinea pigs as percentage variation from the control at concentration of 3 x 10E-6 M; assay type: functional
How it was run: (§2)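 Atria from reserpine-treated guinea pigs (reserpine 2 mg/kg ip, 48 and 24 h before death; only tyramine-unresponsive preparations used). Bath solution at 29 °C, gassed 95% O2/5% CO2, pH 7.5, resting tension […]. After 90 min equilibration, compound added cumulatively, 5 min per concentration. Isometric developed-tension amplitude or beating rate given as % variation from untreated control. Mean ± SEM, 6-10 assays.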

[5] = organism: Cavia porcellus; assay: Effect on the frequency rate of spontaneously beating atria from Reserpine-treated guinea pigs as percentage variation from the control at concentration of 10E-3 M; assay type: functional; how it was run: as §2
[6] = target: T1, Adenosine receptor A1 (Cavia porcellus, UniProt P47745); assay: Inhibition of [3H]-CHA binding to Adenosine A1 receptor in guinea pig heart
T1 sequence (P47745 whole entry): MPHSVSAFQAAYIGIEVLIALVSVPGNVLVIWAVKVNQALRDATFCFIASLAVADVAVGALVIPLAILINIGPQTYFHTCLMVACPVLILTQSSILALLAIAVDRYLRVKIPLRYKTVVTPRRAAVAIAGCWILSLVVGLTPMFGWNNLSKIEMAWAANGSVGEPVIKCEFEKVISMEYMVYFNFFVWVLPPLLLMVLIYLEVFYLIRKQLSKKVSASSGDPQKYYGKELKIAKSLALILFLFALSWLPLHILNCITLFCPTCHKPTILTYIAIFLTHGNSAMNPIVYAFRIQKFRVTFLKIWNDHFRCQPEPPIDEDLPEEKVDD
How it was run: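 Guinea pig heart membranes prepared in 50 mM Tris-HCl pH 7.4 and pretreated with adenosine deaminase 2 IU/mL for 30 min at 37 °C. Incubated with 1 nM [3H]CHA, membranes from 15 mg tissue, 120 min at 23 °C. Bound ligand separated by GF/B filtration; nonspecific binding defined with (R)-PIA. Six concentrations tested in triplicate; IC50 by probit analysis.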

[7] = organism: Cavia porcellus; assay: Effect on the contractile force of spontaneously beating atria from Reserpine-treated guinea pigs as percentage variation from the control at concentration of 10E-3 M; assay type: functional; how it was run: as §2
[8] = organism: Cavia porcellus; assay: Inotropic effect in electrically driven left atrium from reserpine-treated guinea pigs at concentration of 3 x 10E-5 M; assay type: functional, Cardiac atrium; how it was run: as §1
[9] = organism: Cavia porcellus; assay: Inotropic Response in Electrically Driven Left Atrium from Reserpine-Treated Guinea Pigs in the absence of adenosine deaminase (ADA) at 10E-4 M; assay type: functional; how it was run: as §1
[10] = organism: Cavia porcellus; assay: Inotropic effect in electrically driven left atrium from reserpine-treated guinea pigs at concentration of 10E-4 M; assay type: functional, Cardiac atrium; how it was run: as §1
[11] = organism: Cavia porcellus; assay: Inotropic Response in Electrically Driven Left Atrium from Reserpine-Treated Guinea Pigs in the presence of 2 U/mL of adenosine deaminase (ADA) at 3 x 10E-4 M; assay type: functional; how it was run: as §1
[12] = organism: Cavia porcellus; assay: Effect on the contractile force of spontaneously beating atria from Reserpine-treated guinea pigs as percentage variation from the control at concentration of 10E-6 M; assay type: functional; how it was run: as §2
[13] = organism: Cavia porcellus; assay: Inotropic Response in Electrically Driven Left Atrium from Reserpine-Treated Guinea Pigs in the presence of 2 U/mL of adenosine deaminase (ADA) at 10E-3 M; assay type: functional; how it was run: as §1
[14] = organism: Cavia porcellus; assay: Inotropic effect in electrically driven left atrium from reserpine-treated guinea pigs at concentration of 3 x 10E-4 M; assay type: functional, Cardiac atrium; how it was run: as §1
[15] = organism: Cavia porcellus; assay: Effect on the frequency rate of spontaneously beating atria from Reserpine-treated guinea pigs as percentage variation from the control at concentration of 10E-4 M; assay type: functional; how it was run: as §2
[16] = organism: Cavia porcellus; assay: Inotropic Response in Electrically Driven Left Atrium from Reserpine-Treated Guinea Pigs in the absence of adenosine deaminase (ADA) at 3 x 10E-4 M; assay type: functional; how it was run: as §1
[17] = organism: Cavia porcellus; assay: Inotropic effect in electrically driven left atrium from reserpine-treated guinea pigs at concentration of 10E-6 M; assay type: functional, Cardiac atrium; how it was run: as §1
[18] = organism: Cavia porcellus; assay: Inotropic Response in Electrically Driven Left Atrium from Reserpine-Treated Guinea Pigs in the absence of adenosine deaminase (ADA) at 10E-3 M; assay type: functional; how it was run: as §1
[19] = organism: Cavia porcellus; assay: (§3) Compound was evaluated for its effect on the frequency rate of spontaneously beating atria from Reserpine-treated guinea pigs as percentage variation from the control at concentration of 3 x 10E-5 M; assay type: functional; how it was run: as §2
[20] = organism: Cavia porcellus; assay: Inotropic Response in Electrically Driven Left Atrium from Reserpine-Treated Guinea Pigs in the presence of 2 U/mL of adenosine deaminase (ADA) at 3 x 10E-5 M; assay type: functional; how it was run: as §1
[21] = organism: Cavia porcellus; assay: Effect on the contractile force of spontaneously beating atria from Reserpine-treated guinea pigs as percentage variation from the control at concentration of 3 x 10E-4 M; assay type: functional; how it was run: as §2
[22] = organism: Cavia porcellus; assay: Compound was evaluated for its effect on the frequency rate of spontaneously beating atria from Reserpine-treated guinea pigs as percentage variation from the control at concentration of 3 x 10E-4 M; assay type: functional; how it was run: as §2
[23] = organism: Cavia porcellus; assay: Effect on the frequency rate of spontaneously beating atria from Reserpine-treated guinea pigs as percentage variation from the control at concentration of 10E-5 M; assay type: functional; how it was run: as §2
[24] = organism: Cavia porcellus; assay: Inotropic Response in Electrically Driven Left Atrium from Reserpine-Treated Guinea Pigs in the absence of adenosine deaminase (ADA) at 3 x 10E-6 M; assay type: functional; how it was run: as §1
[25] = organism: Cavia porcellus; assay: Inotropic effect in electrically driven left atrium from reserpine-treated guinea pigs at concentration of 3 x 10E-6 M; assay type: functional, Cardiac atrium; how it was run: as §1
[26] = organism: Cavia porcellus; assay: Effect on the contractile force of spontaneously beating atria from Reserpine treated guinea pigs as percentage variation from the control at concentration of 10E-4 M; assay type: functional; how it was run: as §2
[27] = organism: Cavia porcellus; assay: Compound was evaluated for its effect on the frequency rate of spontaneously beating atria from Reserpine-treated guinea pigs as percentage variation from the control at concentration of 3 x 10E-6 M; assay type: functional; how it was run: as §2
[28] = organism: Cavia porcellus; assay: Effect on the contractile force of spontaneously beating atria from Reserpine-treated guinea pigs as percentage variation from the control at concentration of 3 x 10E-5 M; assay type: functional; how it was run: as §2
[29] = organism: Cavia porcellus; assay: Inotropic Response in Electrically Driven Left Atrium from Reserpine-Treated Guinea Pigs in the absence of adenosine deaminase (ADA) at 3 x 10E-5 M; assay type: functional; how it was run: as §1
[30] = organism: Cavia porcellus; assay: Inotropic effect in electrically driven left atrium from reserpine-treated guinea pigs at concentration of 10E-5 M; assay type: functional, Cardiac atrium; how it was run: as §1
[31] = organism: Cavia porcellus; assay: Inotropic Response in Electrically Driven Left Atrium from Reserpine-Treated Guinea Pigs in the presence of 2 U/mL of adenosine deaminase (ADA) at 10E-5 M; assay type: functional; how it was run: as §1
[32] = organism: Cavia porcellus; assay: Effect on the frequency rate of spontaneously beating atria from Reserpine-treated guinea pigs as percentage variation from the control at concentration of 10E-6 M; assay type: functional; how it was run: as §2
[33] = organism: Cavia porcellus; assay: Inotropic Response in Electrically Driven Left Atrium from Reserpine-Treated Guinea Pigs in the presence of 2 U/mL of adenosine deaminase (ADA) at 10E-4 M; assay type: functional; how it was run: as §1
[34] = organism: Cavia porcellus; assay: Effect on the contractile force of spontaneously beating atria from Reserpine-treated guinea pigs as percentage variation from the control at concentration of 10E-5 M; assay type: functional; how it was run: as §2
[35] = organism: Cavia porcellus; assay: as §3; assay type: functional, guinea pig; how it was run: as §2
[36] = organism: Cavia porcellus; assay: Compound was evaluated for its effect on the frequency rate of spontaneously beating atria from Reserpine-treated guinea pigs as percentage variation from the control at different concentration of 10E-6 M; assay type: functional; how it was run: as §2
[37] = organism: Cavia porcellus; assay: Compound was evaluated for its effect on the frequency rate of spontaneously beating atria from Reserpine-treated guinea pigs as percentage variation from the control at different concentration of 10E-5 M; assay type: functional; how it was run: as §2
[38] = organism: Cavia porcellus; assay: Compound was evaluated for its effect on the frequency rate of spontaneously beating atria from Reserpine-treated guinea pigs as percentage variation from the control at different concentration of 3 x10E-6 M; assay type: functional; how it was run: as §2
[39] = organism: Cavia porcellus; assay: Compound was evaluated for its effect on the frequency rate of spontaneously beating atria from Reserpine-treated guinea pigs as percentage variation from the control at different concentration of 3 x 10E-4 M; assay type: functional; how it was run: as §2
[40] = organism: Cavia porcellus; assay: Compound was evaluated for its effect on the frequency rate of spontaneously beating atria from Reserpine-treated guinea pigs as percentage variation from the control at different concentration of 10E-3 M; assay type: functional; how it was run: as §2
[41] = organism: Cavia porcellus; assay: Compound was evaluated for its effect on the frequency rate of spontaneously beating atria from Reserpine-treated guinea pigs as percentage variation from the control at different concentration of 3 x 10E-5 M; assay type: functional; how it was run: as §2
[42] = organism: Cavia porcellus; assay: Compound was evaluated for its effect on the frequency rate of spontaneously beating atria from Reserpine-treated guinea pigs as percentage variation from the control at different concentration of 10E-4 M; assay type: functional; how it was run: as §2
[43] = organism: Cavia porcellus; assay: Compound was evaluated for its effect on the frequency rate of spontaneously beating atria from Reserpine-treated guinea pigs as percentage variation from the control at concentration of 10e-6 M; assay type: functional; how it was run: as §2
[44] = organism: Cavia porcellus; assay: Compound was evaluated for its effect on the contractile force of spontaneously beating atria from Reserpine-treated guinea pigs as percentage variation from the control at concentration 10E-3 M; assay type: functional; how it was run: as §2

Structure (SMILES)	Variation [4]	Variation [5]	Variation [7]	Variation [12]	Variation [15]	Variation [19]	Variation [21]	Variation [22]	Variation [23]	Variation [26]	Variation [27]	Variation [28]	Variation [32]	Variation [34]	further results
CN(C)c1ncc(C(=O)O)c(Cc2ccccc2)n1	9.37%	-10.25%	88.05%	3.52%	-5.02%	-3.85%	67.75%	-5.69%	0%	35.26%	0%	22.89%	0%	15.24%	Variation [1]: 78.6%; Increase [2]: 27.41%; Increase [3]: 0%; IC50 [6]: 583 µM; Variation [8]: 24.7%; Increase [9]: 44.95%; Variation [10]: 36.3%; Increase [11]: 33.3%; Increase [13]: 57.2%; Variation [14]: 53%; Increase [16]: 66.21%; Variation [17]: 3.23%; Increase [18]: 88.35%; Increase [20]: 9.52%; Increase [24]: 11.21%; Variation [25]: 9.7%; Increase [29]: 33.61%; Variation [30]: 16.5%; Increase [31]: 4.76%; Increase [33]: 19.1%
CCOC(=O)c1cnc(N(C)C)nc1	4.76%	18.51%	-59.61%	1.19%	11.11%		11.71%	14.81%	3.71%	9.03%	0%	11.04%	0%	5.55%	Variation [35]: 7.43%
CN(C)c1ncccn1	4.92%		41.66%	0%			37.73%			15.08%		11.63%		9.17%	Variation [36]: 0%; Variation [37]: 1.33%; Variation [38]: 0%; Variation [39]: 17.44%; Variation [40]: 25.17%; Variation [41]: 3.72%; Variation [42]: 9.72%
CCOC(=O)c1cnc(N(C)C)nc1C	7.12%	-17.85%		2.79%	7.14%	3.57%	-25.87%	10.71%	0%	-21.41%	0%	15.88%		9.91%	Variation [43]: -3.57%; Variation [44]: -49.52%
